In data set [1] the test system is Hepatitis C virus. In words: Antiviral activity against HCV genotype 1 infected in human Huh7 cells assessed as reduction of viral replication after 4 days by luciferase reporter gene assay. It counts as functional, organism-based, Hepacivirus hominis. Conditions: genotype 1, Huh-7, 96 h. The method in brief:
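Subgenomic genotype 1 replicon (luc-ubi-neo) Huh-5-2 cells, 5 × 10^3/well, in DMEM with 500 µg/mL G418 for 24 h at 37 °C, 5% CO2; medium refreshed with G418, compounds added from DMSO stock; 4 days at 37 °C; luciferase read-out. Value is the concentration inhibiting HCV RNA replication by 50%.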

Data set [2] deals with Hepatitis C virus. In words: Inhibition of HCV genotype 1b NS5B cdelta21 RNA polymerase using [alpha32p]GTP after 30 mins by microbeta scintillation counting. Particulars: Hepatitis C virus subtype 1b.
Data set [3] in a line: Inhibition of NTPase activity of SCV NTPase/helicase after 5 mins by FRET assay. More on the design: species or system Severe acute respiratory syndrome-related coronavirus.
In the next data set the test system is HS27. The experiment in a line: Cytotoxicity against human HS27 cells after 24 hrs by MTT assay. Particulars: hs27, 24 h. It counts as cell-based. The method in brief: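 Normal human fibroblast HS27 cells, 5 × 10^3/well in DMEM, grown 1 day (37 °C, 5% CO2), then given compounds at 0.1, 0.5, 1, 5, 10 and 50 µM (from DMSO) for 24 h; MTT viability read-out; triplicates, repeated three times. Value is the concentration reducing proliferation by 50%.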
In general terms: Formazan colour is commonly taken as a measure of viable cells.

Data set [4] is described as follows: Inhibition of helicase activity of SCV NTPase/helicase assessed as inhibition of ds-DNA unwinding after 5 mins by FRET assay. More on the design: species or system Severe acute respiratory syndrome-related coronavirus. The procedure, abridged:
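FRET unwinding: helicase solution (150 nM, 20 mM HEPES pH 7.4) preincubated 5 min at rt with compound. Started with 5× mix (5 mM MgCl2, 45 mM ATP, 25 mM DTT, 100 nM substrate): 25-bp TAMRA/fluorescein dsDNA with 20-dT 5′ overhang. Run 2 min at 37 °C, stopped with EDTA plus unlabelled trap oligomer; ex 485/em 535 nm. Value is 50% inhibition concentration.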

From ChEMBL document CHEMBL1909523, “2,6-Bis-arylmethyloxy-5-hydroxychromones with antiviral activity against both hepatitis C virus (HCV) and SARS-associated coronavirus (SCV)” (Eur J Med Chem, 2011) come the findings set out here.

Activity calls are given as the source filed them. No cut-off for these calls is given here.

Consider `O=c1cc(OCc2cccc(I)c2)oc2ccc(OCc3cccc(Cl)c3)c(O)c12`, for which the EC50 (commonly the concentration needed to bring the measured effect to its halfway point) with Hepatitis C virus [1] came out at 4 µM. Moreover, in the data set with Hepatitis C virus [2], the inhibition result was “inactive”. Moreover, the IC50 (commonly the point on the concentration scale where inhibition reaches its midpoint) in data set [3] came out at 4 µM; in data set [4] it was 11 µM. Also, the Activity with HS27 is over 50 µM.
On to `O=c1cc(OCc2ccc(Cl)cc2)oc2ccc(OCc3cccc(Cl)c3)c(O)c12`, for which the EC50 in the data set with Hepatitis C virus [1] was 24 µM. Besides, in the data set on Hepatitis C virus [2], the inhibition entry was “inactive”. Further, the IC50 in data set [3] turned out to be 28 µM; in data set [4] it was 53 µM. The same compound gave an Activity in the data set on HS27 of over 50 µM.
The like results for `O=c1cc(OCc2cccc(Cl)c2)oc2ccc(OCc3cccc(Cl)c3)c(O)c12` were, in that order, 17 µM, “inactive”, 10 µM, 40 µM and over 50 µM.
Turning to `N#Cc1cccc(COc2cc(=O)c3c(O)c(OCc4cccc(Cl)c4)ccc3o2)c1`, the EC50 in the data set with Hepatitis C virus [1] came out at 17 µM. Also, the inhibition entry in the data set on Hepatitis C virus [2] is “inactive”. Besides, the IC50 is 37 µM in data set [3] and over 50 µM in data set [4]. This compound displayed an Activity in the data set on HS27 of over 50 µM.
Regarding `N#Cc1cccc(COc2cc(O)c3c(=O)c(O)c(-c4ccccc4)oc3c2)c1`, the IC50 in data set [3] and in data set [4] was over 50 µM each time. The compound also registered an Activity in the data set with HS27 of over 50 µM.
As to `O=c1cc(OCc2cc(Cl)cc(Cl)c2)oc2ccc(OCc3cccc(Cl)c3)c(O)c12`, the EC50 with Hepatitis C virus [1] was 1 µM. Moreover, in the data set with Hepatitis C virus [2], the inhibition entry was “inactive”. In addition, the IC50 in data set [3] and in data set [4] was over 50 µM throughout. In the data set on HS27, the Activity was over 50 µM.
As for `O=C(O)/C(O)=C/C(=O)c1cccc(NCc2ccc(Cl)cc2)c1`, the EC50 in the data set on Hepatitis C virus [1] was found to be 0.8 µM. The compound further returned an IC50 in data set [3] of over 50 µM. In addition, the Activity in the data set with HS27 is over 50 µM.
In the case of `O=c1cc(OCc2ccc(I)cc2)oc2ccc(OCc3cccc(Cl)c3)c(O)c12`, in the data set with Hepatitis C virus [1], the EC50 turned out to be 3 µM. Further, the inhibition result in the data set with Hepatitis C virus [2] was “inactive”. For the same compound, the IC50 in data set [3] was 23 µM; in data set [4], 31 µM. The same compound showed an Activity in the data set with HS27 of over 50 µM.
For `O=c1c(OCc2cccc([N+](=O)[O-])c2)c(-c2ccccc2)oc2cc(O)cc(O)c12`, the IC50 in data set [3] and in data set [4] was over 50 µM in each case. The same compound had an Activity with HS27 of over 50 µM.
`O=c1cc(OCc2ccccc2)oc2ccc(OCc3cccc(Cl)c3)c(O)c12`: the EC50 in the data set on Hepatitis C virus [1] is over 50 µM. Moreover, the inhibition entry in the data set on Hepatitis C virus [2] is “inactive”. For the same compound, the IC50 in data set [3] and in data set [4] was over 50 µM each time. The compound also came in with an Activity with HS27 of over 50 µM.
